We go through 1 molecule from ChEMBL document CHEMBL5325427.

Data set [1] in a line: Toxicity in Balb/c mouse assessed as histological changes in liver by measuring toxicity score at 12.5 mg/kg by H and E staining based analysis. In kind it is organism-based. The note with it: in vivo. The method, boiled down:
(§1)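 After the 14-day daily intraperitoneal dosing (12.5 or 25 mg/kg, female Balb/c), liver, kidney, spleen, heart and lung were fixed 24 h in 10% neutral-buffered formalin and paraffin-embedded. Sections of 4 μm were stained with H&E. Lesions were scored nil 0, mild 1, moderate 2, severe 3.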

The test system of the next data set is Vero C1008. The experiment in a line: Cytotoxicity against African green monkey Vero E6 cells measured after 72 hrs by crystal violet staining based analysis. In kind it is toxicity, cell-based. The note with it: chlorocebus sabaeus, vero c1008, 72 h. The method, boiled down:
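Vero-E6 cells were seeded at 3 × 10^5 cells/mL, grown 24 h at 37 °C with 5% CO2, then given graded compound concentrations in triplicate for 72 h. Stocks were made in 10% DMSO in DMEM. Cells were fixed in 10% formalin, stained with 0.1% crystal violet, dissolved in methanol and read at A570. CC50 was taken by nonlinear regression of log concentration versus normalised response against untreated cells.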

Data set [2] can be described thus: Stability in human liver microsomes assessed as half life at 1 uM in presence of NADPH by LC-MS-MS analysis. It is filed as ADME, Microsome. (In general: Liver microsomes are vesicles of endoplasmic reticulum, rich in cytochrome P450 enzymes.)
A short description of data set [3]: Toxicity in Balb/c mouse assessed as histological changes in kidney by measuring toxicity score at 12.5 to 25 mg/kg by H and E staining based analysis. It is filed as organism-based. The note with it: in vivo, dose 12.5-25 mg/kg. An outline of the steps: as §1
Data set [4] is described as follows: Toxicity in Balb/c mouse assessed as effect on ALT at 12.5 to 25 mg/kg. In kind it is organism-based. To be noted: in vivo, dose 12.5-25 mg/kg. An outline of the steps:
(§2)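 Female Balb/c mice were randomised to vehicle (0.5% DMSO in PBS) or 12.5 or 25 mg/kg intraperitoneally daily for 14 days, then followed 12 days after treatment. Body weight, haematology and blood chemistry were compared with vehicle controls; n = 3–5.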

The nature of data set [5]: Toxicity in Balb/c mouse assessed as effect on total bilirubin at 12.5 to 25 mg/kg. In kind it is organism-based. The note with it: in vivo, dose 12.5-25 mg/kg. An outline of the steps:
as §2

The next data set relates to SARS-CoV-2. The experiment in a line: Antiviral activity against SARS-CoV-2 NRC-03-nhCoV infected in african green monkey Vero E6 cells assessed as inhibition of viral growth pre-infected cells with virus for 1 hr followed by compound addition for 1 hr and measured after 72 hrs by crystal violet staining based analysis. The note with it: Severe acute respiratory syndrome coronavirus 2, NRC-03-nhCoV, Vero C1008. In kind it is functional, organism-based.

Data set [6] can be described thus: Permeability of the compound across apical to basolateral side in human Caco-2 cells at pH 6.5 to 7.4. It is filed as ADME, cell-based. The note with it: Caco-2, pH 6.5, read-out: permeability. The method, boiled down: (§3)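 Caco-2 cells (0.5 × 10^6/well) were grown 7 days on collagen-coated transwell filters. Compound was dosed at 50, 75 and 100 μM input in 1% DMSO/HBSS, apical pH 6.5 and basolateral pH 7.4. Samples were taken every 30 min for 2 h in duplicate and quantified by LC/MS/MS. Papp was calculated from receiver concentration, time, area and mid-point donor and receiver concentrations. Monolayer integrity required fluorescein Papp below 1.5 × 10−6 cm/s.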

The nature of data set [7]: Toxicity in Balb/c mouse assessed as effect on body weight loss at 12.5 to 25 mg/kg, ip administered as multiple dose measured upto 15 days. The note with it: in vivo, 360 h, dose 12.5-25 mg/kg, time < 15 day. In kind it is organism-based. The method, boiled down: as §2
The nature of data set [8]: Toxicity in Balb/c mouse assessed as effect on gamma GT at 12.5 to 25 mg/kg. In kind it is organism-based. To be noted: in vivo, dose 12.5-25 mg/kg. The method, boiled down: as §2
Data set [9] is described as follows: Toxicity in Balb/c mouse assessed as reduction in platelet population at 25 mg/kg. In kind it is organism-based. To be noted: in vivo.
Data set [10] in a line: Stability in human microsomes assessed as compound remaining at 1 uM measured after 60 mins in absence of NADPH by LC-MS-MS analysis. It is filed as ADME, Microsome. To be noted: read-out: Stability. An outline of the steps: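 Compound was incubated in liver microsomes without NADPH. Percent remaining was measured after 60 min.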
A short description of data set [11]: Toxicity in Balb/c mouse assessed as change in histological variation in liver at 12.5 to 25 mg/kg by H and E staining based analysis. In kind it is organism-based. The note with it: in vivo, dose 12.5-25 mg/kg. An outline of the steps:
as §1

The nature of data set [12]: Toxicity in Balb/c mouse assessed as change in histological variation in kidney at 12.5 to 25 mg/kg by H and E staining based analysis. The note with it: in vivo, dose 12.5-25 mg/kg. It is filed as organism-based. The method, boiled down:
as §1

The nature of data set [13]: Permeability of the compound across apical to basolateral side in human Caco-2 cells assessed as drug recovery at pH 6.5 to 7.4. In kind it is ADME, cell-based. To be noted: Caco-2, pH 6.5, read-out: Drug recovery. The method, boiled down: as §3
For orientation: Caco-2 monolayers are a common model of the intestinal barrier.

Data set [14] is described as follows: Toxicity in Balb/c mouse assessed as effect on total protein at 12.5 to 25 mg/kg. It is filed as organism-based. To be noted: in vivo, dose 12.5-25 mg/kg. The method, boiled down:
as §2

The nature of data set [15]: Toxicity in Balb/c mouse assessed as change in histological variation in spleen at 12.5 to 25 mg/kg by H and E staining based analysis. In kind it is organism-based. To be noted: in vivo, dose 12.5-25 mg/kg. The method, boiled down:
as §1

Data set [16] can be described thus: Toxicity in Balb/c mouse assessed as effect on urea at 12.5 to 25 mg/kg. In kind it is organism-based. The note with it: in vivo, dose 12.5-25 mg/kg. The method, boiled down: as §2
The nature of data set [17]: Selectivity index, ratio of CC50 for African green monkey Vero E6 cells to IC50 for antiviral activity against MERS-CoV NRCE-HKU270 infected in Vero E6 cells. The note with it: read-out: Ratio CC50/IC50. It is filed as toxicity, cell-based, Vero C1008.
Data set [18] is described as follows: Toxicity in Balb/c mouse assessed as effect on AST at 12.5 to 25 mg/kg. It is filed as organism-based. To be noted: in vivo, dose 12.5-25 mg/kg. An outline of the steps:
as §2

Data set [19] concerns the target Replicase polyprotein 1ab (Severe acute respiratory syndrome coronavirus 2, UniProt P0DTD1). The experiment in a line: Inhibition of recombinant SARS CoV-2 PL protease incubated for 2 hrs followed by substrate addition and measured after 1 hr by fluorescence based analysis.

The structures appear in SMILES notation. pIC50: −log10 of the molar value. ≈ marks a conversion by molar mass, not a printed value.

One may read the CC50 as the concentration that lowers cell viability or growth by half. As a reminder, the IC50 is the concentration that gives 50% inhibition. For orientation: pIC50 means −log10 of the IC50, conventionally taken in molar units. As to `COc1ccc2[nH]c3c(c2c1)C[C@]1(OC)CC[C@H]2c4[nH]c5ccccc5c4CCN2[C@@H]1C3`, the Activity in data set [1] is 0; in data set [3] it was 0; in [4] it was “Non-Toxic”; in data set [5], “Non-Toxic”; in data set [7] it was “Non-Toxic”; in data set [8], “Non-Toxic”. Also, the Activity entry in data set [9], in data set [11], in data set [12], in data set [14], in [15] and in data set [16] was “Non-Toxic” in each case. Also, the Activity result in data set [18] is reported as “Non-Toxic”. This molecule had a CC50 in the data set on Vero C1008 of 55.63 µg/mL (≈ 130 µM). The t1/2 in data set [2] was above 1 h. For the same molecule, the IC50 with SARS-CoV-2 worked out at 12.1 µg/mL (≈ 28.3 µM). In addition, the Papp A→B in [6] came to 5.9 ×10⁻⁶ cm/s. The remaining at 1 h, 1 µM in data set [10] came out at 102%. Also, the recovery in data set [13] stood at 77%. Further, the selectivity ratio in data set [17] was determined as 8.96. The pIC50 in [19] is 7.04.
